Experimental data reported in the EternaBench riboswitch data.

System: MS2 coat protein
Assay: apparent Kd, MS2 coat protein; higher = weaker binding; RNA-MaP array; FMN 200 µM where present
Method in brief: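 The apparent Kd is reported as the median of filtered per-cluster binding-curve fits. To get these curves, designs transcribed by stalled E. coli RNA polymerase on Illumina sequencing-chip clusters were titrated with SNAP-549-labelled MS2 coat protein from 0.7 or 1.5 nM, doubling to 3 µM. Titrations were run without and then with constant ligand in 100 mM Tris-HCl pH 7.5, 80 mM KCl, 4 mM MgCl2, BSA, DTT, yeast tRNA and Tween-20, and green signal was normalised to red-channel RNA signal and control-cluster median Fmax.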

[1] = designed as: OFF switch for flavin mononucleotide, no ligand
[2] = ligand present: flavin mononucleotide, designed as: OFF switch for flavin mononucleotide
[3] = designed as: ON switch for flavin mononucleotide, no ligand
[4] = ligand present: flavin mononucleotide, designed as: ON switch for flavin mononucleotide

Row | Sequence | apparent Kd [1] [nM] | apparent Kd [2] [nM] | apparent Kd [3] [nM] | apparent Kd [4] [nM]
1 | CUUUCGUUAGCAGGAUAUGGACAGGCCUGUCCGUAUUGAGUCAGUAACAUGAGGAUCACCCAUGUCCAGAAGGGCUCGAAGGGA | 14.1 | 46.6 | – | –
2 | UUUGCAUUCCGAGGAUAUUCAGAUAAUAACUACACAUGAGGAUCACCCAUGUGGCGAUAGCCUAGGGAGAAGGCGGUUUGCUUU | – | – | 19.7 | 20.9
3 | GGGUAGUGAGGAUAUCGUUGUUAGGAGGAGAAGGUAGGAGGCGAGAAGGCACAUGAGGAUCACCCAUGUAUGAG | 31 | 28.1 | – | –
4 | GUUAGUUAAGGAUAUACUGGGAGCUGCGGCGUCUCGCCGCAACAUGAGGAUCACCCAUGUAGAAGGUGACCGUU | 640 | 285 | – | –
5 | ACGGCUGUCAGAGGAUAUGGUUACAUGAGGAUCACCCAUGUCAAGGGUCUAAUUAAGUAUAACUACUAGAAGGCUGAUGGCCGA | 282 | 129 | – | –
6 | ACAUGAGGAUCACCCAUGUUUUUCGGGUACUCUUUUUACAGCAAGGAUAUGCAUUAUUUAUGUACGCAGAAGGUGCUUUACGUC | 77 | 138 | – | –
7 | AUGGUGCAGGUACAGGAUAUGUUGCUCGUAACAUGAGGAUCACCCAUGUACCUAUGAGAUUAAAUGCAGAAGGGUGCACACCAAA | – | – | 538 | 20.6
8 | UUGCGGUAGGAGAAGGACAGAGGCUUAAUUACAUACAUGAGGAUCACCCAUGUAGGAUAUCCUACCUAACGCGGACUCCUCCAG | 7.65 | 7.83 | – | –
9 | GCGGAACAUGAGGAUCACCCAUGUAAAGGGUGUAAAGGAUAUUAUUGGGAGAAGGUAGGGUAAGAAGGUUGCUUGG | – | – | 887 | 1280
10 | AAAUAAAUCACAGGAUAUCUAGGGAUACAUGAGGAUCACCCAUGUUUGCAAAGAGAAGGGUGACAGUAUUAUCAGAUCAACAAU | – | – | 210 | 38.1
11 | UUACCUCAUGAGAAGGACAUGAGGAUCACCCAUGUAGGAUAUCGUGGGACACUGGAAUUGAAUCUUCGGAUUCAAUAACUGUAU | – | – | 349 | 26.2
12 | ACAUGCGGAUGAGGAUAUUCAUCCAUGAGGAUAGAAGAAGGCAUACAUGAGGAUCACCCAUGUAUACGCAUGAGGAUCCCUUAU | 23.6 | 28.7 | – | –
13 | CGAUUAUUGAUCCAUUUUUACAACAUGAGGAUCACCCAUGUGCAGGAUAUCGUGAUUAUUAUCAACGAGAAGGGCAAAUUCACG | 49 | 137 | – | –
14 | AAAGGACGAGGAUAUACAUGAGGAUCACCCAUGUAAAAAGCAUAAUAAAAUAACUUAUGUAGAAGGCGUCCAAA | 21.9 | 108 | – | –
15 | CGACCACAUGAGGAUCACCCAUGUAAGGAUAUAUUGAAUGAGCCGGCGGCAGUAAAAGAUAGAAGGUGCGUGUA | 23.1 | 22 | – | –
16 | GGUUGUCAUCGUCAUCCUUUCGGUACAUGAGGAUCACCCAUGUAGGAUAUGCUGCUCUCGGUGUGGCAGAAGGGCGUGUGUGUU | 24.4 | 39.5 | – | –
17 | GCUGGUCGAGGAUAUGCAAUCGUGCUUCGGCACGUAAGAUCACAUGAGGAUCACCCAUGUAGAAGGCGACCAGC | 19.5 | 74 | – | –
18 | UUGUUGUGAGGAUAUCCAAUAUAUGACAUGAGGAUCACCCAUGUUUCCACUCGUACCUCCGGAGAAGGCACUUAGU | 29.2 | 27.9 | – | –
19 | GAGCGGUGAGCAGGAUAUCCACAUUGCCUCCUACAUGAGGAUCACCCAUGUGGAGAAGGGUUUAUAAGUUCGUGUAUACUCAAU | 10.5 | 10 | – | –
20 | UUACAGUGCGGGUAGGAUAUGUAGGGUGGUACAUGAGGAUCACCCAUGUAUCCACCCUUCGACCGGCAGAAGGGCCUAUCACUGC | – | – | 15.9 | 13.6
21 | AGGAAACAUGAGGAUCACCCAUGUAAAUAUGGGCGAGGAUAUCGAAAGAAAAGAAAGAAACGAGAAGGCGCAAAAG | – | – | 324 | 77.7
22 | GGCUACGUUUCGUAGCAGCUAGGUGAGGAUAUUCAAUUUUUCACAUGAGGAUCACCCAUGUAUGUGAAGAAGGCGCCUAGAAAU | – | – | 11.8 | 5.04
23 | UGGGUAAGUGUAGGAUAUUUAUAUUAAUAGUAUGGAGAAGGACAUGAGGAUCACCCAUGUACAGGGAGUUGCCCAUUUCCUCUC | 335 | 671 | – | –
24 | CGAUAUAUGAAGGGCGAAAGCCCACAUGAGGAUCACCCAUGUAGAAGGCGAUCCGCAACGCGGAUCGAGGAUAUAUAGUAUACA | 9.48 | 10.4 | – | –
25 | UGGUCAUGAUCAGGAUAUUAACAUGGGCUACAUUAAGAAGGGAUAGUGAGAUGCGAACGGAACGACAUGAGGAUCACCCAUGUA | – | – | 44.6 | 35
26 | GUAGCUAUCGGAGGAUAUUCAUACCGGAAACGGACAUGAGGAUCACCCAUGUGGCGAAAGCCUUGGGAGAAGGCCGAUCGCUAC | – | – | 239 | 8.45
27 | CCGGAGACGGGUAGCCUGACAUGAGGAUCACCCAUGUAAUACGAGGAUAUGGAUCCUAAUUGGAUCCAGAAGGUGUCAGGCUAC | – | – | 908 | 729
